Results taken from PubChem BioAssay.
Records with an inconclusive call do not appear.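 Rule for the calls, unless noted: active = RAM network inhibition above 8.4% in each of two replicates, 3 SD over the compound average; inconclusive = above 8.4% inhibition in only one replicate; inactive = 8.4% inhibition or less in each replicate.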

Key:
[1] = S. cerevisiae growth inhibition in permissive medium (OD615), pilot counter-assay for S. cerevisiae lifespan shortening project, permissive growth control (AID 705;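 active = growth inhibition above 25% in both replicates, a cutoff set 3 SD above the mean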); details: OD615, 24 h, at 10 µM, stronger effect = higher value
In short: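 System: Engineered DeaD yeast | Buffer or medium: SC raffinose/galactose permissive medium | Doses: 10 µM single dose, 0.25% DMSO | Times: 24 h exposure, 30 °C | Measured by: OD615 turbidity read | Read-out: Yeast growth inhibition indicated by reduced 24 h OD615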

[2] = S. cerevisiae growth inhibition in restrictive medium, OD615, pilot screen, restrictive growth control, yeast lifespan reduction project (AID 706;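 active = growth inhibition above a set limit, 3 SD over mean compound inhibition, in both replicates, cut at about 43% in these data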;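 note: modified DeaD lifespan yeast strain shifted to restrictive glucose medium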); details: OD615, 48 h, at 10 µM, stronger effect = higher value
In short: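 Assay system: engineered S. cerevisiae DeaD strain; Buffer or medium: CSMM-D glucose medium; Dosing: 10 µM compound, 0.25% DMSO; Times: cell pre-growth 4 h, compound exposure 48 h, 30 °C; Detection: absorbance (optical density) measured at 615 nm.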

[3] = doxorubicin toxicity protection in MRP-1 cells – H69AR cells, CellTiter-Glo, duplicate, MRP-1 activator project, pilot screen (AID 807;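 active = viability increase at or above a cutoff of the median across tested compounds plus 3 SD, cut at about 8.5% in these data, passing the limit was not always enough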;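 note: compound pretreatment 18-22 h then 72 h combined with doxorubicin; 0% = doxorubicin alone and 100% = vehicle without doxorubicin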); details: H69AR viability with doxorubicin, CellTiter-Glo luminescence; at 10 µM; stronger effect = higher value
[4] = viability of HCT116 without oncogenic beta-catenin – human colon tumor cells, pilot screen (AID 823;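 active = cell viability at or below a set limit in both duplicate runs, the limit being the all-compound median minus 4 SD, cut at about 23% in these data, passing the limit was not always enough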;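 note: 0% = wells killed by 20 µM Hyamine and 100% = untreated DMSO cell wells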); details: HCT116 beta-catenin knockout viability, CellTiter-Glo, 60 h; at 10 µM; stronger effect = lower value
[5] = viability of PTEN-null HCT116 cells – cell-based, HCT116 clonal line, CellTiter-Glo, pilot screen (AID 824;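 active = viability at or below 27.92% in each of two runs, the all-compound median minus 4 SD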;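 note: 0% = 20 µM Hyamine control and 100% = vehicle cell control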); details: HCT116 PTEN-deleted viability, 60 h, at 10 µM, stronger effect = lower value
[6] = RAM pathway blockade in budding yeast – dse1pr::URA3 reporter, 5-FOA selection, pilot screen (AID 869;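 active = inhibition over a set limit, the all-compound mean plus 3 SD, in both replicate runs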;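 note: 0% = DMSO wells with no growth and 100% = 10 µM 1-NA-PP1 with full growth; RAM network block rescues cells from 5-FOA so hits raise OD615 growth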); details: S. cerevisiae dse1pr::URA3 5-FOA growth, OD615, 2 d; at 10 µM; stronger effect = higher value; strain carries analog-sensitive mutant Cbk1 kinase
[7] = RAM signaling pathway blockade in yeast – S. cerevisiae, Pdr1DBD-CYC8 efflux-inhibited sensitized strain, primary screen (AID 1298);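 note: 0% = DMSO untreated cells without growth and 100% = 10 µM 1-NA-PP1 full growth; higher means more yeast growth rescued from 5-FOA killing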; details: S. cerevisiae cbk1-as DSE1-URA3 strain, 5-FOA growth OD615, 2 d; at 50 µM; stronger effect = higher value

COc1ccc(-c2cn3c(C)c(C(=O)N4CCc5ccccc5C4)sc3n2)cc1
inactive: growth inhibition [1] 0.41% | growth inhibition [2] 6.71% | viability increase [3] -7.22% | viability [4] 87.6% | viability [5] 84.5% | inhibition [6] 3.01% | RAM network inhibition [7] 4.47%

O=C(Cn1cc2c(n1)CCCC2)NCCCN1CCN(c2ccccc2F)CC1
inactive: growth inhibition [1] -16.9% | growth inhibition [2] -6.56% | viability increase [3] -3.08% | viability [4] 89.5% | viability [5] 89% | inhibition [6] 0.665% | RAM network inhibition [7] 5.8%

O=C1C2=C(SCCS2)C(=O)N1CCCO
inactive: growth inhibition [1] -1.38% | growth inhibition [2] -3.45% | viability increase [3] 0.11% | viability [4] 98.9% | viability [5] 97.9% | inhibition [6] -0.095% | RAM network inhibition [7] 3.67%

COc1ccc(-c2cn3c(C)c(C(=O)NCc4ccc5c(c4)OCO5)sc3n2)cc1
inactive: growth inhibition [1] -4.21% | growth inhibition [2] 7.5% | viability increase [3] -3.02% | viability [4] 99.8% | viability [5] 100% | inhibition [6] 3.06% | RAM network inhibition [7] 3.34%

CCOC(=O)c1ccc(NC(=O)C23CCC(C)(C(=O)O2)C3(C)C)cc1 (stereo unspecified)
inactive: growth inhibition [1] 1.15% | growth inhibition [2] 4.45% | viability increase [3] 1.07% | viability [4] 93.5% | viability [5] 101% | inhibition [6] -0.095% | RAM network inhibition [7] 5.33%

CC1CCCC(NC(=O)Cn2cc3c(n2)CCCCC3)C1C (stereo unspecified)
inactive: growth inhibition [1] -16% | growth inhibition [2] -6.99% | viability increase [3] 0.62% | viability [4] 95.7% | viability [5] 90.8% | inhibition [6] -0.355% | RAM network inhibition [7] 0.1%

CC(=O)N1CCN(c2ccc(NCc3ccc(F)cc3)cc2)CC1
inactive: growth inhibition [1] -7.68% | growth inhibition [2] 0.705% | viability increase [3] -2.9% | viability [4] 90.1% | viability [5] 83.1% | inhibition [6] 2.81% | RAM network inhibition [7] 2.34%

C=CCOC(=O)C1=C(C)NC(C)=C(C(=O)OCC=C)C1c1ccc(O)cc1
inactive: growth inhibition [1] -6.92% | growth inhibition [2] -8.46% | viability increase [3] -4.51% | viability [4] 78.1% | viability [5] 71% | inhibition [6] 0.035% | RAM network inhibition [7] 2.05%

Cc1ccc(S(=O)(=O)NCC(=O)N2CCOCC2)cc1
inactive: growth inhibition [1] -3.62% | growth inhibition [2] -10.3% | viability increase [3] -1.57% | viability [4] 103% | viability [5] 109% | inhibition [6] -0.085% | RAM network inhibition [7] 0.68%

COC(=O)c1cn(NC(=O)c2ccncc2)c(=O)c2ccccc12
inactive: growth inhibition [1] -0.73% | growth inhibition [2] -19.7% | viability increase [3] -1.43% | viability [4] 98.3% | viability [5] 94.9% | inhibition [6] 0.87% | RAM network inhibition [7] 2.53%

COc1ccc(S(=O)(=O)NCCSc2ccc(C)cc2)cc1OC
inactive: growth inhibition [1] 1.08% | growth inhibition [2] 1.66% | viability increase [3] -2.26% | viability [4] 85.8% | viability [5] 86.1% | inhibition [6] 1.18% | RAM network inhibition [7] 2.65%

CC(=O)N(CCCc1ccc(C(C)(C)C)cc1)CCCN(C)C
inactive: growth inhibition [1] -2.64% | growth inhibition [2] -12.6% | viability increase [3] -5.16% | viability [4] 70.6% | viability [5] 76.2% | inhibition [6] 0.59% | RAM network inhibition [7] 1.48%

O=S(=O)(NC1CCCCC1NCc1ccco1)c1ccccc1 (stereo unspecified)
inactive: growth inhibition [1] -9.75% | growth inhibition [2] -2.12% | viability increase [3] -4.92% | viability [4] 98% | viability [5] 92.6% | inhibition [6] 1.82% | RAM network inhibition [7] 6.55%

Cc1ccccc1NC(=O)c1cnn(-c2ccccc2)c1NC(=O)c1ccco1
inactive: growth inhibition [1] -12.6% | growth inhibition [2] -3.13% | viability increase [3] -0.49% | viability [4] 103% | viability [5] 98.2% | inhibition [6] 0.855% | RAM network inhibition [7] 1.65%

COc1ccc(OC)c(N(CC(=O)NCCSc2ccccc2)S(C)(=O)=O)c1
inactive: growth inhibition [1] -4.86% | growth inhibition [2] -9.71% | viability increase [3] -3.1% | viability [4] 96.9% | viability [5] 95.5% | inhibition [6] 0.23% | RAM network inhibition [7] 4.35%

CCOC(=O)C(CCC#N)(CCC#N)C(=O)OCC
inactive: growth inhibition [1] -11.9% | growth inhibition [2] -5.42% | viability increase [3] -0.16% | viability [4] 95.9% | viability [5] 102% | inhibition [6] 0.445% | RAM network inhibition [7] 5.31%

c1ccc(-c2nnc(SCc3nc4ccccc4[nH]3)n2Cc2ccco2)nc1
inactive: growth inhibition [1] -0.44% | growth inhibition [2] 10.8% | viability increase [3] -1.33% | viability [4] 90.3% | viability [5] 91% | inhibition [6] 0.04% | RAM network inhibition [7] -0.6%

N#Cc1cn(CC(=O)NCC2CCCO2)c2ccccc12 (stereo unspecified)
inactive: growth inhibition [1] 1.68% | growth inhibition [2] -3% | viability increase [3] -1.75% | viability [4] 93.1% | viability [5] 91.4% | inhibition [6] 1.1% | RAM network inhibition [7] 5.31%
